Data as given in ChEMBL document CHEMBL4715736, “Identification of anticancer agents based on the thieno[2,3-b]pyridine and 1H-pyrazole molecular scaffolds” (2016).

Assays:
Format in all cases: functional
Hs-578T = assay: Growth inhibition of human Hs-578T cells assessed as cell growth at 0.01 uM incubated for 48 hrs by sulforhodamine B assay relative to control; conditions: read-out: Activity
MDA-MB-231 = assay: Growth inhibition of human MDA-MB-231 cells assessed as cell growth at 0.1 uM incubated for 48 hrs by sulforhodamine B assay relative to control; conditions: read-out: Activity
NCI-H322M = assay: Growth inhibition of human NCI-H322M cells assessed as cell growth at 0.01 uM incubated for 48 hrs by sulforhodamine B assay relative to control; conditions: read-out: Activity
UACC-257 = assay: Growth inhibition of human UACC-257 cells assessed as cell growth at 1 uM incubated for 48 hrs by sulforhodamine B assay relative to control; conditions: read-out: Activity
SN12C [1] = assay: Growth inhibition of human SN12C cells assessed as cell growth at 0.1 uM incubated for 48 hrs by sulforhodamine B assay relative to control; conditions: read-out: Activity
MOLT-4 = assay: Growth inhibition of human MOLT-4 cells assessed as cell growth at 100 uM incubated for 48 hrs by sulforhodamine B assay relative to control; conditions: read-out: Activity
SF-268 = assay: Growth inhibition of human SF-268 cells assessed as cell growth at 1 uM incubated for 48 hrs by sulforhodamine B assay relative to control; conditions: read-out: Activity
SF-295 = assay: Growth inhibition of human SF-295 cells incubated for 48 hrs by sulforhodamine B assay
Summary of the method: (§1)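 NCI DTP 60-line human tumour panel. Dose-response curves were run only for ligands active in the initial 10 µM screen. GI50 (concentration giving 50% of maximal inhibition of proliferation) and TGI (concentration giving total growth inhibition) were derived from these curves.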

HCT-116 = assay: Growth inhibition of human HCT-116 cells assessed as cell growth at 0.01 uM incubated for 48 hrs by sulforhodamine B assay relative to control; conditions: read-out: Activity
SW-620 = assay: Growth inhibition of human SW-620 cells assessed as cell growth at 1 uM incubated for 48 hrs by sulforhodamine B assay relative to control; conditions: read-out: Activity
OVCAR-8 = assay: Growth inhibition of human OVCAR-8 cells assessed as cell growth at 1 uM incubated for 48 hrs by sulforhodamine B assay relative to control; conditions: read-out: Activity
KM12 = assay: Growth inhibition of human KM12 cells assessed as cell growth at 1 uM incubated for 48 hrs by sulforhodamine B assay relative to control; conditions: read-out: Activity
HOP-62 [2] = assay: Growth inhibition of human HOP-62 cells assessed as cell growth at 0.1 uM incubated for 48 hrs by sulforhodamine B assay relative to control; conditions: read-out: Activity
SNB-19 = assay: Growth inhibition of human SNB-19 cells assessed as cell growth at 0.01 uM incubated for 48 hrs by sulforhodamine B assay relative to control; conditions: read-out: Activity
NCI-H460 = assay: Growth inhibition of human NCI-H460 cells incubated for 48 hrs by sulforhodamine B assay
Summary of the method: (§2)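 NCI60 panel at the NCI Developmental Therapeutics Program. Only compounds active in the 10 µM screen went to dose-response testing. GI50, the concentration giving 50% of maximal inhibition of proliferation, and TGI, the concentration giving total growth inhibition, were derived from the dose-response curves.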

SK-MEL-5 [3] = assay: Growth inhibition of human SK-MEL-5 cells incubated for 48 hrs by sulforhodamine B assay; summary of the method: as §1
SN12C [4] = assay: Growth inhibition of human SN12C cells assessed as cell growth at 1 uM incubated for 48 hrs by sulforhodamine B assay relative to control; conditions: read-out: Activity
HOP-62 [5] = assay: Growth inhibition of human HOP-62 cells incubated for 48 hrs by sulforhodamine B assay; summary of the method: as §2
SK-MEL-5 [6] = assay: Growth inhibition of human SK-MEL-5 cells assessed as cell growth at 1 uM incubated for 48 hrs by sulforhodamine B assay relative to control; conditions: read-out: Activity
OVCAR-4 = assay: Growth inhibition of human OVCAR-4 cells assessed as cell growth at 1 uM incubated for 48 hrs by sulforhodamine B assay relative to control; conditions: read-out: Activity
IGROV-1 [7] = assay: Growth inhibition of human IGROV-1 cells assessed as cell growth at 100 uM incubated for 48 hrs by sulforhodamine B assay relative to control; conditions: read-out: Activity
MCF7 [8] = assay: Growth inhibition of human MCF7 cells assessed as cell growth at 0.01 uM incubated for 48 hrs by sulforhodamine B assay relative to control; conditions: read-out: Activity
NCI-H522 = assay: Growth inhibition of human NCI-H522 cells assessed as cell growth at 1 uM incubated for 48 hrs by sulforhodamine B assay relative to control; conditions: read-out: Activity
OVCAR-3 = assay: Growth inhibition of human OVCAR-3 cells assessed as cell growth at 0.01 uM incubated for 48 hrs by sulforhodamine B assay relative to control; conditions: read-out: Activity
T47D = assay: Growth inhibition of human T47D cells assessed as cell growth at 1 uM incubated for 48 hrs by sulforhodamine B assay relative to control; conditions: read-out: Activity
786-0 = assay: Growth inhibition of human 786-0 cells assessed as cell growth at 0.01 uM incubated for 48 hrs by sulforhodamine B assay relative to control; conditions: read-out: Activity
Summary of the method: (§3)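 NCI Developmental Therapeutics Program NCI60 panel. Compounds that were active in the 10 µM one-dose screen went on to dose–response testing. Growth at each concentration is expressed relative to untreated control (100%). GI50 (concentration giving 50% of maximal inhibition of proliferation) and TGI (concentration giving total growth inhibition) were derived from the curves.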

IGROV-1 [9] = assay: Growth inhibition of human IGROV-1 cells incubated for 48 hrs by sulforhodamine B assay; summary of the method: as §2
DU-145 = assay: Growth inhibition of human DU-145 cells assessed as cell growth at 100 uM incubated for 48 hrs by sulforhodamine B assay relative to control; conditions: read-out: Activity; summary of the method: as §3
LOX IMVI = assay: Growth inhibition of human LOX IMVI cells assessed as cell growth at 100 uM incubated for 48 hrs by sulforhodamine B assay relative to control; conditions: read-out: Activity
OVCAR-5 = assay: Growth inhibition of human OVCAR-5 cells assessed as cell growth at 1 uM incubated for 48 hrs by sulforhodamine B assay relative to control; conditions: read-out: Activity
MCF7 [10] = assay: Growth inhibition of human MCF7 cells assessed as cell growth at 1 uM incubated for 48 hrs by sulforhodamine B assay relative to control; conditions: read-out: Activity
SK-OV-3 = assay: Growth inhibition of human SK-OV-3 cells incubated for 48 hrs by sulforhodamine B assay; conditions: for CC50: read-out: LC50 (the source's name); summary of the method: as §1
MDA-MB-468 = assay: Growth inhibition of human MDA-MB-468 cells assessed as cell growth at 100 uM incubated for 48 hrs by sulforhodamine B assay relative to control; conditions: read-out: Activity
PC-3 [11] = assay: Growth inhibition of human PC-3 cells assessed as cell growth at 0.01 uM incubated for 48 hrs by sulforhodamine B assay relative to control; conditions: read-out: Activity
PC-3 [12] = assay: Growth inhibition of human PC-3 cells assessed as cell growth at 100 uM incubated for 48 hrs by sulforhodamine B assay relative to control; conditions: read-out: Activity

Q: What does the source list for `Cc1ccc(NC(=O)c2sc3nc4c(cc3c2N)C(=O)CCC4)cc1C`?
A: growth at 0.01 µM (Hs-578T): 93%; growth at 0.1 µM (MDA-MB-231): 95%; growth at 0.01 µM (NCI-H322M): 93%; growth at 1 µM (UACC-257): 50%; growth at 0.1 µM (SN12C [1]): 96%; growth at 100 µM (MOLT-4): -6%; growth at 1 µM (SF-268): 57%; GI50 (SF-295): 328 nM; LC50 (concentration killing 50% of cells) (SF-295): > 100 µM; TGI (SF-295): > 100 µM; growth at 0.01 µM (HCT-116): 99%; growth at 1 µM (SW-620): 19%; growth at 1 µM (OVCAR-8): 68%; growth at 1 µM (KM12): 24%; growth at 0.1 µM (HOP-62 [2]): 86%; growth at 0.01 µM (SNB-19): 91%; GI50 (NCI-H460): 374 nM; LC50 (NCI-H460): > 100 µM; TGI (NCI-H460): ≥ 100 µM; GI50 (SK-MEL-5 [3]): 376 nM; LC50 (SK-MEL-5 [3]): ≥ 100 µM; TGI (SK-MEL-5 [3]): 16.4 µM; growth at 1 µM (SN12C [4]): 41%; GI50 (HOP-62 [5]): 605 nM; LC50 (HOP-62 [5]): > 100 µM; TGI (HOP-62 [5]): > 100 µM; growth at 1 µM (SK-MEL-5 [6]): 21%; growth at 1 µM (OVCAR-4): 42%; growth at 100 µM (IGROV-1 [7]): 10%; growth at 0.01 µM (MCF7 [8]): 89%; growth at 1 µM (NCI-H522): 1%; growth at 0.01 µM (OVCAR-3): 102%; growth at 1 µM (T47D): 23%; growth at 0.01 µM (786-0): 98%; GI50 (IGROV-1 [9]): 1.09 µM; LC50 (IGROV-1 [9]): > 100 µM; TGI (IGROV-1 [9]): > 100 µM; growth at 100 µM (DU-145): 14%; growth at 100 µM (LOX IMVI): 20%; growth at 1 µM (OVCAR-5): 66%; growth at 1 µM (MCF7 [10]): 18%; GI50 (SK-OV-3): 534 nM; TGI (SK-OV-3): > 100 µM; CC50 (SK-OV-3): > 100 µM; growth at 100 µM (MDA-MB-468): -1%

Q: What does the source list for `CN1CCc2nc3sc(C(N)=O)c(N)c3c(-c3cccs3)c2C1`?
A: growth at 0.01 µM (Hs-578T): 95%; growth at 0.1 µM (MDA-MB-231): 109%; growth at 0.01 µM (NCI-H322M): 96%; growth at 1 µM (UACC-257): 111%; growth at 0.1 µM (SN12C [1]): 93%; growth at 100 µM (MOLT-4): -4%; growth at 1 µM (SF-268): 107%; GI50 (SF-295): 3610 nM; LC50 (concentration killing 50% of cells) (SF-295): > 100 µM; TGI (SF-295): > 100 µM; growth at 0.01 µM (HCT-116): 100%; growth at 1 µM (SW-620): 116%; growth at 1 µM (OVCAR-8): 82%; growth at 0.01 µM (PC-3 [11]): 105%; growth at 1 µM (KM12): 82%; growth at 0.1 µM (HOP-62 [2]): 104%; growth at 0.01 µM (SNB-19): 103%; GI50 (NCI-H460): 3710 nM; LC50 (NCI-H460): > 100 µM; TGI (NCI-H460): > 100 µM; GI50 (SK-MEL-5 [3]): 1430 nM; LC50 (SK-MEL-5 [3]): > 100 µM; TGI (SK-MEL-5 [3]): 5.24 µM; growth at 1 µM (SN12C [4]): 80%; GI50 (HOP-62 [5]): 3270 nM; LC50 (HOP-62 [5]): > 100 µM; TGI (HOP-62 [5]): > 100 µM; growth at 1 µM (SK-MEL-5 [6]): 64%; growth at 1 µM (OVCAR-4): 108%; growth at 100 µM (IGROV-1 [7]): 9%; growth at 0.01 µM (MCF7 [8]): 98%; growth at 1 µM (NCI-H522): 86%; growth at 0.01 µM (OVCAR-3): 110%; growth at 100 µM (PC-3 [12]): 6%; growth at 1 µM (T47D): 84%; growth at 0.01 µM (786-0): 95%; GI50 (IGROV-1 [9]): 5.16 µM; LC50 (IGROV-1 [9]): > 100 µM; TGI (IGROV-1 [9]): > 100 µM; growth at 100 µM (DU-145): -1%; growth at 100 µM (LOX IMVI): 2%; growth at 1 µM (MCF7 [10]): 111%; GI50 (SK-OV-3): 3350 nM; TGI (SK-OV-3): > 100 µM; CC50 (SK-OV-3): > 100 µM; growth at 100 µM (MDA-MB-468): -59%
